ChEMBL document CHEMBL1125112, “Antitumor imidazotetrazines. 20. Preparation of the 8-acid derivative of mitozolomide and its utility in the preparation of active antitumor agents” (1990)

Legend:
Format in all cases: functional
L1210 [1] = test: In vivo antitumor activity against the L1210 leukemia cell line in mouse species B6D2F1 after peroral administration (inoculum cells-10E5,iv) at the dose of 200 mg/kg; conditions: route oral
L1210 [2] = test: In vivo antitumor activity against the L1210 leukemia cell line in mouse species B6D2F1 after peroral administration (inoculum cells-10E5,iv) at the dose of 100 mg/kg; conditions: route oral
L1210 [3] = test: In vivo antitumor activity against the L1210 leukemia cell line in mouse species B6D2F1 after peroral administration (inoculum cells-10E5,iv) at the dose of 100 mg/kg on 7th day; conditions: route oral
Outline: (§1)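 B6D2F1 mice were inoculated with 10^5 L1210 leukemia cells, ip or iv as the line states. Compound was given orally as a suspension in 1% (carboxymethyl)cellulose in water, dosed on day 1 or 3, over 28–39 days. T/C% = mean death day of treated/mean death day of controls. Survivors to the end were counted in groups of 7–8.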

L1210 [4] = test: In vivo antitumor activity against the L1210 leukemia cell line in mouse species B6D2F1 after peroral administration (inoculum cells-10E5,iv) at the dose of 200 mg/kg on 7th day; conditions: route oral; outline: as §1
L1210 [5] = test: In vivo antitumor activity against the L1210 leukemia cell line in mouse species B6D2F1 after peroral administration (inoculum cells-10E5,iv) at the dose of 50 mg/kg; conditions: route oral
L1210 [6] = test: In vivo antitumor activity against the L1210 leukemia cell line in mouse species B6D2F1 after peroral administration (inoculum cells-10E5,iv) at the dose of 50 mg/kg on 7th day; conditions: route oral; outline: as §1
L1210 [7] = test: In vivo antitumor activity against the L1210 leukemia cell line in mouse species B6D2F1 after peroral administration (inoculum cells-10E5,ip at the dose of 160 mg/kg; conditions: route oral
L1210 [8] = test: In vivo antitumor activity against the L1210 leukemia cell line in mouse species B6D2F1 after peroral administration (inoculum cells-10E5,ip) at the dose of 320 mg/kg; conditions: route oral
L1210 [9] = test: In vivo antitumor activity against the L1210 leukemia cell line in mouse species B6D2F1 after peroral administration (inoculum cells-10E5,ip) at the dose of 40 mg/kg; conditions: route oral
L1210 [10] = test: In vivo antitumor activity against the L1210 leukemia cell line in mouse species B6D2F1 after peroral administration (inoculum cells-10E5,ip) at the dose of 80 mg/kg; conditions: route oral
L1210 [11] = test: In vivo antitumor activity against the L1210 leukemia cell line in mouse species B6D2F1 after peroral administration (inoculum cells-10E5,ip)at the dose of 320 mg/kg on 7th day; conditions: route oral; outline: as §1
L1210 [12] = test: In vivo antitumor activity against the L1210 leukemia cell line in mouse species B6D2F1 after peroral administration (inoculum cells-10E5,ip) at the dose of 80 mg/kg on 8th day; conditions: route oral; outline: as §1
L1210 [13] = test: In vivo antitumor activity against the L1210 leukemia cell line in mouse species B6D2F1 after peroral administration (inoculum cells-10E5,ip) at the dose of 160 mg/kg on 8th day; conditions: route oral; outline: as §1
L1210 [14] = test: In vivo antitumor activity against the L1210 leukemia cell line in mouse species B6D2F1 after peroral administration (inoculum cells-10E5,ip) at the dose of 40 mg/kg on 8th day; conditions: route oral; outline: as §1
TLX-5 [15] = test: (§2) In vivo antitumor activity against the TLX5 lymphoma cell line in mouse species CBA/CA after intraperitoneal administration (inoculum cells-2x10E5,sc) at the dose of 160 mg/kg on 5th day
Outline: (§3)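 CBA/CA mice were inoculated with 2 × 10^5 TLX5 lymphoma cells. Drug given intraperitoneally in 10% Me2SO in arachis oil, 5 mice per dose, and the experiment lasted 60 days. Survivors at 60 days were recorded. T/C % = mean death day of treated animals / mean death day of control animals.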

TLX-5 [16] = test: (§4) In vivo antitumor activity against the TLX5 lymphoma cell line in mouse species CBA/CA after intraperitoneal administration (inoculum cells-2x10E5,sc) at the dose of 20 mg/kg; outline: as §3
TLX-5 [17] = test: In vivo antitumor activity against the TLX5 lymphoma cell line in mouse species CBA/CA after intraperitoneal administration (inoculum cells-2x10E5,sc) at the dose of 320 mg/kg; outline: as §3
TLX-5 [18] = test: In vivo antitumor activity against the TLX5 lymphoma cell line in mouse species CBA/CA after intraperitoneal administration (inoculum cells-2x10E5,sc) at the dose of 40 mg/kg; outline: as §3
TLX-5 [19] = test: In vivo antitumor activity against the TLX5 lymphoma cell line in mouse species CBA/CA after intraperitoneal administration (inoculum cells-2x10E5,sc) at the dose of 80 mg/kg; outline: as §3
TLX-5 [20] = test: (§5) In vivo antitumor activity against the TLX5 lymphoma cell line in mouse species CBA/CA after intraperitoneal administration (inoculum cells-2x10E5,sc) at the dose of 160 mg/kg
Outline: (§6)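 CBA/CA mice were implanted sc with 2 × 10^5 TLX5 lymphoma cells. Compound was given ip on day 3 in 10% Me2SO in arachis oil, over 60 days, in groups of 5. T/C% = mean death day of treated/mean death day of controls. Survivors to day 60 were counted.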

TLX-5 [21] = test: In vivo antitumor activity against the TLX5 lymphoma cell line in mouse species CBA/CA after intraperitoneal administration (inoculum cells-2x10E5,sc) at the dose of 20 mg/kg on 5th day
TLX-5 [22] = test: In vivo antitumor activity against the TLX5 lymphoma cell line in mouse species CBA/CA after intraperitoneal administration (inoculum cells-2x10E5,sc) at the dose of 320 mg/kg on 5th day
TLX-5 [23] = test: In vivo antitumor activity against the TLX5 lymphoma cell line in mouse species CBA/CA after intraperitoneal administration (inoculum cells-2x10E5,sc) at the dose of 40 mg/kg on 5th day
TLX-5 [24] = test: In vivo antitumor activity against the TLX5 lymphoma cell line in mouse species CBA/CA after intraperitoneal administration (inoculum cells-2x10E5,sc) at the dose of 80 mg/kg on 5th day
TLX-5 [25] = test: In vivo antitumor activity against the TLX5 lymphoma cell line in mouse species CBA/CA after intraperitoneal administration (inoculum cells-2x10E5,sc) at the dose of 10 mg/kg
TLX-5 [26] = test: In vivo antitumor activity against the TLX5 lymphoma cell line in mouse species CBA/CA after intraperitoneal administration (inoculum cells-2x10E5,sc) at the dose of 10 mg/kg on 5th day
TLX-5 [27] = test: as §2; remark: listed apart in the source
TLX-5 [28] = test: as §5; outline: as §3; remark: listed apart in the source
TLX-5 [29] = test: In vivo antitumor activity against the TLX5 lymphoma cell line in mouse species CBA/CA after intraperitoneal administration (inoculum cells-2x10E5,sc) at the dose of 640 mg/kg; outline: as §3
TLX-5 [30] = test: In vivo antitumor activity against the TLX5 lymphoma cell line in mouse species CBA/CA after intraperitoneal administration (inoculum cells-2x10E5,sc) at the dose of 640 mg/kg on 5th day
L1210 [31] = test: In vivo antitumor activity against the L1210 leukemia cell line in mouse species B6D2F1 after peroral administration (inoculum cells-10E5,iv) at the dose of 10 mg/kg on 7th day; conditions: route oral
L1210 [32] = test: In vivo antitumor activity against the L1210 leukemia cell line in mouse species B6D2F1 after peroral administration (inoculum cells-10E5,iv) at the dose of 5 mg/kg on 7th day; conditions: route oral
TLX-5 [33] = test: as §4; outline: as §6; remark: listed apart in the source
TLX-5 [34] = test: In vivo antitumor activity against the TLX5 lymphoma cell line in mouse species CBA/CA after intraperitoneal administration (inoculum cells-2x10E5,sc) at the dose of 5 mg/kg on 5th day
L1210 [35] = test: In vivo antitumor activity against the L1210 leukemia cell line in mouse species B6D2F1 after peroral administration (inoculum cells-10E5,iv) at the dose of 20 mg/kg on 7th day; conditions: route oral; outline: as §1

Row | Structure (SMILES) | T/C (TLX-5 [16]) | T/C (TLX-5 [17]) | T/C (TLX-5 [18]) | T/C (TLX-5 [19]) | Survivors (TLX-5 [21]) | Survivors (TLX-5 [22]) | Survivors (TLX-5 [23]) | Survivors (TLX-5 [24]) | Survivors (TLX-5 [27]) | also measured
1 | O=C(NO)c1ncn2c(=O)n(CCCl)nnc12 |  |  |  |  |  |  |  |  |  | T/C (L1210 [1]): 218%; T/C (L1210 [2]): 187%; Survivors (L1210 [3]): 0; Survivors (L1210 [4]): 0
2 | O=C(NOCc1ccccc1)c1ncn2c(=O)n(CCCl)nnc12 |  |  |  |  |  |  |  |  |  | T/C (L1210 [1]): 98%; T/C (L1210 [2]): 98%; T/C (L1210 [5]): 98%; Survivors (L1210 [3]): 0; Survivors (L1210 [4]): 0; Survivors (L1210 [6]): 0
3 | O=C(O)c1ncn2c(=O)n(CCCl)nnc12 | 102% | 223% | 103% | 106% | 0 | 0 | 0 | 0 |  | T/C (L1210 [7]): 107%; T/C (L1210 [8]): 106%; T/C (L1210 [9]): 102%; T/C (L1210 [10]): 101%; Survivors (L1210 [11]): 0; Survivors (L1210 [12]): 0; Survivors (L1210 [13]): 0; Survivors (L1210 [14]): 0; T/C (TLX-5 [15]): 108%; Survivors (TLX-5 [20]): 0
4 | [N-]=[N+]=NC(=O)c1ncn2c(=O)n(CCCl)nnc12 | 97% |  | 96% | 106% | 0 |  | 0 | 0 | 0 | T/C (TLX-5 [25]): 101%; Survivors (TLX-5 [26]): 0
5 | COC(=O)c1ncn2c(=O)n(CCCl)nnc12 | 106% | 140% | 110% | 110% | 0 | 0 | 0 | 0 | 0 | T/C (TLX-5 [28]): 123%
6 | CCOC(=O)CNC(=O)c1ncn2c(=O)n(CCCl)nnc12 |  | 114% |  | 96% |  | 0 |  | 0 | 0 | T/C (TLX-5 [28]): 105%; T/C (TLX-5 [29]): 139%; Survivors (TLX-5 [30]): 0
7 | O=C(Nc1ccccc1)c1ncn2c(=O)n(CCCl)nnc12 |  |  |  |  | 0 | 0 | 0 | 0 | 0 | 
8 | NC(=O)c1ncn2c(=O)n(CCCl)nnc12 [MITOZOLOMIDE] |  |  |  |  |  |  |  |  |  | Survivors (L1210 [31]): 0; Survivors (L1210 [32]): 0; Survivors (TLX-5 [26]): 0; Survivors (TLX-5 [33]): 0; Survivors (TLX-5 [34]): 0; Survivors (L1210 [35]): 0
